Assay results taken from the M2OR odorant receptor database.

biological target: T1, OR2A1 (Homo sapiens) (UniProt Q8NGT9); conditions: stereoisomer not certain
T1 sequence (whole entry): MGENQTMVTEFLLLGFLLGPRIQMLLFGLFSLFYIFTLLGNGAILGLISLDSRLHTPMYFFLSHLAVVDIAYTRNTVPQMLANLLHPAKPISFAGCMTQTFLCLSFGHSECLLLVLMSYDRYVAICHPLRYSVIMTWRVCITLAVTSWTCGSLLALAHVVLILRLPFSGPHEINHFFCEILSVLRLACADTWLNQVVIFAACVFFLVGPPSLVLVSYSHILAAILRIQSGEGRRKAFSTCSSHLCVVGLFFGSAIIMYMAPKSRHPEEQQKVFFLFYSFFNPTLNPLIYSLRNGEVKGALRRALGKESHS
Summary of the method: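 Assay methods differ from source to source, frequently being transient luciferase assays in mammalian cell lines. For each receptor–molecule pair, the label responsive (active) applies when the original authors judged the measured signal statistically different from baseline, and non-responsive (inactive) applies otherwise.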

Structure (SMILES) | odorant receptor agonist call
CCCCCCCCCC(=O)OC | inactive
CCCCCCCCCCCC(=O)OCC | inactive
CCCCOCC(C)O (stereo not drawn) | inactive
C=C(C)C1CC=C(C)CC1 (stereo not drawn) | inactive
CCCCCCCCCCCCCCCCCC(=O)[O-].[H+] | inactive
CCCCCCCCCCCCCCCC(=O)[O-].[H+] | inactive
CCC(C)CO (stereo not drawn) | inactive
CCCC(=O)CC | inactive
COc1ccc2[nH]cc(CCNC(C)=O)c2c1 | inactive
CCCO | inactive
Cc1ccc(C(C)C)cc1 | inactive
CCCCCCCCCCCCCCCC(=O)OC | inactive
CCCCCCCCCCCC(=O)OC | inactive
CC(=O)O | inactive
CCCCCCCCO | inactive
CCCCCCCCCCCCCC(=O)OC | inactive
CCCCC(=O)C(C)=O | inactive
CCCCCCCCCCCCCCC(=O)O | inactive
Cc1cccc(C)c1C | inactive
CCCCCCCCCC(=O)OCC | inactive
CC(C=O)Cc1ccc(C(C)(C)C)cc1 (stereo not drawn) | inactive
CCCCCCCCCCCCCC(=O)OCC | inactive
CCCCCCC(=O)[O-].[H+] | inactive
CC(O)C(=O)[O-].[H+] (stereo not drawn) | inactive
Cc1cnc(C)cn1 | inactive
CCCCCCCCCCCCO | inactive
CCCCCCCCCCCCCCCCCC(=O)OC | inactive
O=c1ccc2ccccc2o1 | inactive
